Among the data in ChEMBL document CHEMBL1136130, “Synthesis and biological evaluation of gambierol analogues” (Bioorg Med Chem Lett, 2003) are Min lethal dose values, retold here.

The data set is described as follows: Minimal lethal dose of compound expressed as toxicity against male mice (ddY strain) after intraperitoneal administration. As to conditions: mouse, in vivo, ip. A digest of the protocol: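 Male ddY mice (12–17 g) received single intraperitoneal injections of HPLC-purified samples suspended in 1% Tween 60 at a range of dose levels. Lethality and neurological signs were observed. The minimal lethal dose is reported in mg/kg.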

The compound `C=CC/C=C\C=C/[C@H]1O[C@H]2C[C@H]3O[C@H]4CC[C@H]5O[C@H]6C[C@@]7(C)O[C@@]8(C)[C@@H](O)C[C@H](CCCO)O[C@@H]8C[C@@H]7O[C@@H]6C[C@@H]5O[C@]4(C)C[C@]3(C)O[C@@H]2C=C[C@@H]1O` came in with a Min lethal dose of 0.34 mg/kg. In the case of `CC(=O)OC[C@H]1O[C@H]2C[C@H]3O[C@H]4CC[C@H]5O[C@H]6C[C@@]7(C)O[C@@]8(C)[C@@H](O)C[C@H](CCCO)O[C@@H]8C[C@@H]7O[C@@H]6C[C@@H]5O[C@]4(C)C[C@]3(C)O[C@@H]2CC[C@@H]1OC(C)=O` it was over 8.2 mg/kg; in that of `CCCCC/C=C\[C@H]1O[C@H]2C[C@H]3O[C@H]4CC[C@H]5O[C@H]6C[C@@]7(C)O[C@@]8(C)[C@@H](OCc9ccccc9)C[C@H](CCCOCc9ccccc9)O[C@@H]8C[C@@H]7O[C@@H]6C[C@@H]5O[C@]4(C)C[C@]3(C)O[C@@H]2CC[C@]1(C)O[Si](C)(C)C(C)(C)C`, over 7.6 mg/kg; in that of `C=CC/C=C\C=C/[C@H]1O[C@H]2C[C@H]3O[C@H]4CC[C@H]5O[C@H]6C[C@@]7(C)O[C@@]8(C)[C@@H](O)C[C@H](CCCO)O[C@@H]8C[C@@H]7O[C@@H]6C[C@@H]5O[C@]4(C)C[C@]3(C)O[C@@H]2C=C[C@]1(C)O`, 0.05 mg/kg. The value for `C=CC/C=C\C=C/[C@H]1O[C@H]2C[C@H]3O[C@H]4CC[C@H]5O[C@H]6C[C@@]7(C)O[C@@]8(C)[C@@H](O)C[C@H](CCCO)O[C@@H]8C[C@@H]7O[C@@H]6C[C@@H]5O[C@]4(C)C[C@]3(C)O[C@@H]2CC[C@]1(C)O` was 7.9 mg/kg; that for `C[C@@]12O[C@]3(C)C[C@@H]4O[C@@H]5CC[C@@H]6O[C@@H]7C[C@@H]8O[C@H](CO)[C@@H](O)CC[C@H]8O[C@@]7(C)C[C@@]6(C)O[C@H]5C[C@H]4O[C@H]3C[C@H]1O[C@@H](CCCO)C[C@@H]2O` was over 18.3 mg/kg. In the case of `C=CC/C=C\C=C/[C@H]1O[C@H]2C[C@H]3O[C@H]4CC[C@H]5O[C@H]6C[C@@]7(C)O[C@@]8(C)[C@@H](O)C[C@H](CCCO)O[C@@H]8C[C@@H]7O[C@@H]6C[C@@H]5O[C@]4(C)C[C@]3(C)O[C@@H]2CC[C@@H]1O` it was over 11.9 mg/kg.
